# In PubChem BioAssay AID504382 (The Scripps Research Institute Molecular Screening Center, 2011):
# In all, about 2,500 compounds went through this assay and about 460 (18%) were called active. These entries were drawn from the full list. Unmarked numbers belong to inactive results.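 Rule for the calls: active = mean activation above a cutoff of low control average plus 3 SD from the earlier screen (cut at about 12% in these data); inactive = the rest.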
# Assay: compound fluorescence interference without thin filaments, confirmation, artefact control for cardiac RTF calcium sensitizer project, biochemical (AID 504382)
# Settings: IANBD fluorescence interference counterscreen, buffer, EC20 Ca2+; at 7.2 µM; active compounds read high; scaled: EC20 calcium 0, EC100 calcium 100
# In short: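 Technique: fluorescence, 480/540 nm / Medium: MOPS-based buffer with KCl, MgCl2, EGTA, NTA, DTT, pH 7.2 / Probe or stimulus: calcium at EC20 level, 0.472 mM final / Repeats: triplicate wells per compound / Times: 15 min compound exposure at 25 °C / Measure: compound fluorescence interference relative to control well signal range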
row,Structure (SMILES),fluorescence artifact activation
1,CN(C)c1ccc(/C=C/c2nc3ccccc3c(=O)n2CCO)cc1,127% (active)
2,CCOC(=O)C(C(=O)Nc1cccc(C)n1)C1CCCCC1 (stereo unspecified),-0.06%
3,CCOC(=O)C1=C(C)N=c2s/c(=C/c3ccc(OCC(=O)O)c(OC)c3)c(=O)n2C1c1ccc(Cl)cc1 (stereo unspecified),-0.04%
4,CCCCN1C(=O)/C(=C/C=C2/CC(C)(C)CN2C)SC1=S,-0.02%
5,Cc1cc(C)c(OCCOCCN2CCNCC2)c(C)c1,0.06%
6,O=C(c1cnc2ccccc2n1)N1CCN(c2ccc(C(F)(F)F)cn2)CC1,5.21%
7,O=C(NCCCN1CCCC1=O)c1cccc(S(=O)(=O)Nc2ccc(Br)cc2)c1,0.07%
8,CCn1cc(/C=C/C(=O)Nc2c(C)nn(Cc3ccccc3C)c2C)cn1,0.05%
9,O=C(O)c1cccc(-c2ccc(/C=N/Nc3ccc([N+](=O)[O-])cc3)o2)c1,1.4%
10,N#C/C(=C\c1ccc(N2CCCCC2)o1)C(N)=O,2.99%
11,O=C1/C(=C/c2cccs2)N=C(c2cccs2)N1Nc1ccccc1,4.3%
12,O=C(c1ccccc1)[C@@H]1[C@@H]2C(=O)N(c3ccc(F)cc3)C(=O)[C@@H]2C2CCCN21 (stereo partly specified),1.82%
13,CCC(C)(C)n1nnnc1C(c1ccc(C)cc1)N1CCN(C(=O)c2ccco2)CC1 (stereo unspecified),0.17%
14,COc1cccc2c1C(=O)c1c(O)c3c(c(O)c1C2=O)CC(O)(C(C)=O)CC3OC1CC(O)C(O)C(C)O1 (stereo unspecified),24.9% (active)
15,O=C(Nc1ccc2c(c1)OCCO2)c1cccc(Cl)c1Cl,13.6% (active)
16,Cc1ccnc2nc(C(=O)OCC(=O)NCCc3ccccc3)nn12,7.51%
17,CN(C)S(=O)(=O)c1ccc2c(c1)/C(=C/c1cc3c([nH]1)CCCC3)C(=O)N2,3.96%
18,O=C(Cn1c(=O)c(=O)n(Cc2ccccc2)c2ccc(Cl)cc21)Nc1ccc(F)cc1F,0.95%
19,Cc1ccc(S(=O)(=O)N2CCN(c3ncccn3)CC2)cc1C,-0.05%
20,O=C(Nc1ccc(Cl)cn1)C1CCN(S(=O)(=O)c2cccs2)CC1,74.6% (active)
21,Cc1cc(Br)ccc1SCC(=O)OCC(=O)Nc1ccccc1C#N,0.22%
22,COC(=O)CCc1c(C)c(C(=O)c2cc(F)c(F)c(F)c2F)c2ccccn12,-0.04%
23,CCN1CCN(c2c(/C=C3\SC(=S)N(Cc4ccco4)C3=O)c(C)c(C#N)c(=O)n2C)CC1,0.03%

row,Structure (SMILES),fluorescence artifact activation
1,Cc1ccc(C)c(N2CCN(C(=O)CN3C(=S)NC(C)(C)CC3C)CC2)c1 (stereo unspecified),8.59%
2,Nc1c(C(=O)Nc2ccc(S(=O)(=O)N3CCCC3)cc2)sc2nc3ccc(OC(F)(F)F)cc3cc12,0.16%
3,Oc1ccc2ccccc2c1C=NCc1cn2ccsc2n1,-0.01%
4,COCCN(C(=S)Nc1cccc(OC)c1)C1CCN(C(C)=O)CC1,0.16%
5,Cc1n[nH]c(C)c1N1C(=O)c2cccc3c(N4CCCCCC4)ccc(c23)C1=O,0.08%
6,CCCC1OC23CCCCC2C(C#N)(C#N)C1(C#N)C(=N)O3 (stereo unspecified),36.8% (active)
7,CC(C)Sc1nc2ccc(Br)cc2[nH]1,10.8%
8,Cc1sc2nc(COC(=O)c3cccc(S(=O)(=O)N(C)c4ccccc4)c3)[nH]c(=O)c2c1C,0.1%
9,CCOC(=O)COc1c(Cl)cc(C2NC(=S)NC(c3ccccc3)=C2C(C)=O)cc1OC (stereo unspecified),6.87%
10,Cc1nc(-n2[nH]c3c(c2=O)CCCC3)[nH]c(=O)c1Cc1ccccc1,7.51%
11,O=C(COc1ccc(Cl)cc1)NCc1ccccc1,0.08%
12,COC(=O)c1sccc1NC(=O)CSCC(=O)O,0.05%
13,Cc1occc1C(=O)Nc1cccc([N+](=O)[O-])c1,11.4%
14,CN1CCC/C1=C1/C(=O)N(c2ccccc2)N=C1NC(=O)Nc1cccc(Cl)c1,0.05%
15,Cc1cccc(NC(=S)Nc2ccc(N3CCOCC3)cc2)c1C,0.78%
16,O=C(Nc1cc2c(cc1Br)OCCCO2)c1cccnc1,-0.06%
17,O=C(O)c1ccccc1-c1ccc(/C=C2\SC(=O)N(c3ccccc3)C2=O)o1,0.06%
18,Cc1ccc(NC(=O)CN(C)C(=O)COC(=O)COc2ccc(C#N)cc2)cc1,0.42%
19,Cc1ccc(NC(=O)COc2ccc(/C=N/NC(=O)CSCc3ccccc3)cc2)cc1,12.9% (active)
20,CCN=C(NC#N)SCc1c(F)cccc1Cl,0.17%
21,CCCCNC(=O)Nc1nnc(-c2ccccc2)o1,0.13%
22,COc1ccc(N(C(=O)c2ccc(C)cc2)S(=O)(=O)c2cccs2)cc1,54.9% (active)
23,O=C1CCNc2ccc(-c3ccccc3)cc21,0.1%

row,Structure (SMILES),fluorescence artifact activation
1,CCOC(=O)/C(C#N)=C\c1ccc(N2CCN(C/C=C/c3ccccc3)CC2)cc1,0.17%
2,N#Cc1c(NCCCO)nc(-c2ccccc2)c2c1CCCC2,4.04%
3,COc1ccccc1NS(=O)(=O)c1cc(NC(=O)c2cc3ccccc3oc2=O)ccc1C,16.8% (active)
4,Brc1ccc(-c2cn3nc4c(nc3n2)CCCC4)cc1,3.81%
5,COc1cc(/C=C(\C#N)c2nc3ccccc3[nH]2)cc(OC)c1O,6.16%
6,N#Cc1cccc(NC(=O)CSc2ccc3c4c(cccc24)C(=O)c2ccccc2-3)c1,0.19%
7,COc1cc2c(cc1OC)CN(Cc1cc(=O)oc3cc(C)c(C)cc13)CC2,-0.02%
8,CCOC(=O)CC(=O)CSc1nc(-c2ccc3c(c2)OCO3)cc(C(F)(F)F)c1C#N,0.09%
9,c1ccc(-n2ncc(-c3nn[nH]n3)n2)cc1,48.8% (active)
10,N#Cc1c(-c2ccccc2F)cc(C2CC2)nc1SCC(=O)c1cccs1,0.28%
11,COc1ccccc1C(=O)n1nc(-c2ccccc2)nc1N,-0.09%
12,O=C1/C(=C/c2cccc(F)c2)Oc2cc(O)ccc21,-0.06%
13,C=CCNC(=S)NNC(=O)c1ccc(OCC(C)C)cc1,0.28%
14,CN(C)c1ccc(/C=C/c2cc[n+](C)c3ccccc23)cc1,0.06%
15,O=C1CC(c2cccc(Oc3ccccc3)c2)NC(=O)N1 (stereo unspecified),0.02%
16,COc1ccc2[nH]c3c(c2c1)CCN1C(=O)C(CC(=O)NCCCn2ccnc2)C[C@H](C(=O)N2CCCCC2)[C@@]31C (stereo partly specified),-0.02%
17,COC(=O)c1ccc(-c2ccc(F)cc2)nc1C,-0.07%
18,O=c1cc2oc3cc(O)c(O)cc3c(-c3ccccc3O)c-2cc1O,0.4%
19,COc1ccc(CNC(=O)C(C#N)c2nc3ccccc3nc2N2CCCC2)cc1 (stereo unspecified),-0.08%
20,COc1ccc(Cl)cc1NC(=O)CN(C)C(=O)c1ccc(N2CCCCCC2)c([N+](=O)[O-])c1,21.3% (active)
21,CN(C)c1ccc(/C=C/c2ccc3ccccc3n2)cc1,0.06%
22,COc1ccccc1N1CCN(C(=O)c2ccc(Cn3c(=O)[nH]c4ccsc4c3=O)cc2)CC1,51.1% (active)
23,CCOC(=O)/C(C#N)=C/c1ccc(N2CCN(Cc3ccccc3)CC2)cc1,82.2% (active)

row,Structure (SMILES),fluorescence artifact activation
1,O=C(O)c1ccccc1/C=N/NC(=S)NC1CCCCC1,0.11%
2,N#C/C(=C\N1CCN(Cc2ccc3c(c2)OCO3)CC1)c1nc2ccccc2s1,7.04%
3,O=S(=O)(Nc1nc2ccccc2nc1NCCO)c1cccc(Cl)c1,57.1% (active)
4,CCOC(=O)c1cnc(SC)nc1Oc1cccc(NS(=O)(=O)c2ccc(Cl)cc2)c1,0.07%
5,Cc1ccc(-c2nc(C)sc2CC(=O)O)cc1,14.7% (active)
6,CCOC(=O)C1(CCc2ccccc2)CCN(C(=O)c2occc2C)CC1,3.37%
7,O=C1S/C(=C\c2ccc(N3CCOCC3)o2)C(=O)N1c1ccccc1,22.4% (active)
8,CCOC(=O)C1C(=O)NC(SCC(N)=O)=C(C#N)C1c1ccccc1OCC (stereo unspecified),0.28%
9,Oc1[nH]c2ccccc2c1N=Nc1ccc(F)cc1,34.1% (active)
10,COC(=O)c1cc(NC(=O)c2ccccc2)c(=O)oc1C/C=N\OCc1ccc(Cl)cc1Cl,0.01%
11,COc1cccc2c1C(=O)c1c(O)c3c(c(O)c1C2=O)C[C@@](O)(C(=O)CO)C[C@@H]3O[C@H]1C[C@H](N)[C@H](O)[C@H](C)O1,-0.07%
12,CCc1ccccc1NC(=O)COc1ccc2c(=O)c(Oc3cc(C)ccc3C)coc2c1,664% (active)
13,N#C/C(=C/c1ccc(N2CCOCC2)o1)C(=O)Nc1ccccc1,0.03%
14,Cc1c(C(=O)NCc2ccco2)cccc1[N+](=O)[O-],4.18%
15,CCN(CC)c1ccc2oc(=O)c(C)nc2c1,124% (active)
16,COc1ccc(-n2c(O)c(/C=N/NS(=O)(=O)c3cccc([N+](=O)[O-])c3)c3ccccc3c2=O)cc1OC,0.15%
17,COc1ccc(/C=C2\CC/C(=C\c3ccc(OC)cc3OC)C2=O)c(OC)c1,9.84%
18,COc1ccc(Nc2cc(C)nc3ccc(OC)cc23)cc1,0.01%
19,CCc1cc[n+](-c2nc3ccccc3nc2[N-]S(=O)(=O)c2ccc(Br)s2)cc1,-0.02%
20,Cc1cc(C)nc(NS(=O)(=O)c2ccc(NC(=O)CSc3nc4ccccc4[nH]3)cc2)n1,0.03%
21,O=C(N/N=C/c1cccc([N+](=O)[O-])c1)c1cnccn1,-0.02%
22,Cc1cc([N+](=O)[O-])ccc1-c1ccc(/C=N/NC(=O)c2ccc(Br)o2)o1,0.29%
